Laboratory results as given in ChEMBL document CHEMBL1687796, “Synthesis and spectrum of the neoglycoside ACHN-490” (2010).
Values after ≈ are worked out from the molar mass of the structure shown.

What was measured:
[1] = system: Acinetobacter baumannii; test: Antibacterial activity against Acinetobacter baumannii ATCC 19606 by broth microdilution method; format: functional; settings: ATCC 19606 = CIP 70.34 = JCM 6841
Method in brief: (§1)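 MICs were measured by broth microdilution following CLSI guidance. The strains formed a 25-strain screening panel with diverse aminoglycoside resistance mechanisms. The panel included Gram-negative and S. aureus strains carrying key aminoglycoside-modifying enzymes, strains with altered permeability or efflux, and an armA ribosomal methyltransferase strain.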

[2] = system: Pseudomonas aeruginosa; test: Antibacterial activity against Pseudomonas aeruginosa expressing AAC(3)-1 by broth microdilution method; format: functional
[3] = system: Pseudomonas aeruginosa; test: Antibacterial activity against Pseudomonas aeruginosa expressing AAC(6')-2 by broth microdilution method; format: functional
[4] = system: Providencia stuartii; test: Antibacterial activity against aminoglycoside-resistant Providencia stuartii expressing AAC(2')-1 by broth microdilution method
[5] = system: Pseudomonas aeruginosa; test: Antibacterial activity against wild type Pseudomonas aeruginosa expressing efflux pump by broth microdilution method; format: functional
Method in brief: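 MIC was determined by CLSI broth microdilution, read in μg/ml. The strain came from a 25-strain screening panel with diverse aminoglycoside resistance mechanisms. The panel included strains with changes in permeability or efflux, key aminoglycoside-modifying enzymes and an armA methyltransferase strain.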

[6] = system: Escherichia coli; test: Antibacterial activity against Escherichia coli ATCC 25922 by broth microdilution method; format: functional; method in brief: as §1
[7] = system: Escherichia coli; test: Antibacterial activity against aminoglycoside-resistant Escherichia coli expressing APH(3')-1b by broth microdilution method
[8] = system: Staphylococcus aureus; test: microbe, parasite or virus in culture; settings: ATCC 29213
[9] = system: Serratia marcescens; test: Antibacterial activity against aminoglycoside-resistant Serratia marcescens expressing ANT(2''), AAC(6') by broth microdilution method; format: functional; method in brief: as §1
[10] = system: Acinetobacter; test: Antibacterial activity against aminoglycoside-resistant Acinetobacter spp. expressing APH(3')-6 by broth microdilution method; format: functional
Method in brief: (§2)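 Clinical aminoglycoside-resistant isolates were each carrying a single aminoglycoside-modifying enzyme. […] MICs were determined by CLSI broth microdilution.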

[11] = system: Staphylococcus aureus; test: Antibacterial activity against aminoglycoside-resistant Staphylococcus aureus expressing APH(2'') + AAC(6') by broth microdilution method; format: functional; method in brief: as §1
[12] = system: Escherichia coli; test: Antibacterial activity against aminoglycoside-resistant Escherichia coli expressing AAC(6')-1 by broth microdilution method
[13] = system: Escherichia coli; test: Antibacterial activity against aminoglycoside-resistant Escherichia coli expressing armA methylase by broth microdilution method; format: functional; method in brief: as §1
[14] = system: Staphylococcus aureus; test: microbe, parasite or virus in culture
[15] = system: Escherichia coli; test: Antibacterial activity against aminoglycoside-resistant Escherichia coli expressing AAC(3)-2 by broth microdilution method
[16] = system: Acinetobacter calcoaceticus; test: Antibacterial activity against aminoglycoside-resistant Acinetobacter calcoaceticus expressing AAC(6')-1 by broth microdilution method; format: functional; method in brief: as §2
[17] = system: Pseudomonas aeruginosa; test: Antibacterial activity against Pseudomonas aeruginosa ATCC 27853 by broth microdilution method; format: functional
[18] = system: Staphylococcus aureus; test: microbe, parasite or virus in culture; remark: listed apart in the source
[19] = system: Pseudomonas aeruginosa; test: Antibacterial activity against efflux pump deficient Pseudomonas aeruginosa by broth microdilution method; format: functional
[20] = system: Escherichia coli; test: Antibacterial activity against aminoglycoside-resistant Escherichia coli expressing ANT(2'')-1 by broth microdilution method; format: functional; method in brief: as §2
[21] = system: Pseudomonas aeruginosa; test: Antibacterial activity against Pseudomonas aeruginosa expressing ANT(4')-2 by broth microdilution method; format: functional; method in brief: as §1
[22] = system: Escherichia coli; test: Antibacterial activity against aminoglycoside-resistant Escherichia coli expressing AAC(3)-IVa by broth microdilution method
[23] = system: Klebsiella pneumoniae; test: Antibacterial activity against Klebsiella pneumoniae ATCC 10031 by broth microdilution method; format: functional; method in brief: as §1
[24] = system: Acinetobacter baumannii; test: Antibacterial activity against aminoglycoside-susceptible Acinetobacter baumannii by broth microdilution method; format: functional
[25] = system: Pseudomonas aeruginosa; test: Antibacterial activity against Pseudomonas aeruginosa expressing mexXY operon by broth microdilution method; format: functional; method in brief: as §1

Question: Which MIC [1] does the source give for CN[C@@H]1[C@@H](O)[C@@H](O[C@@H]2[C@@H](O)[C@H](O[C@H]3OC(CN)=CC[C@H]3N)[C@@H](N)C[C@H]2N)OC[C@]1(C)O [SISOMICIN] here?
Answer: 8 µg/mL (≈ 17.9 µM)

Question: What about the MIC [2] of the same compound?
Answer: 32 µg/mL (≈ 71.5 µM)

Question: What about the MIC [3] of the same compound?
Answer: 32 µg/mL (≈ 71.5 µM)

Question: And the MIC [4]?
Answer: 64 µg/mL (≈ 143 µM)

Question: What about the MIC [5] of the same compound?
Answer: 1 µg/mL (≈ 2.23 µM)

Question: What about the MIC [6] of the same compound?
Answer: 0.5 µg/mL (≈ 1.12 µM)

Question: And the MIC [7]?
Answer: 0.25 µg/mL (≈ 0.559 µM)

Question: And the MIC [8]?
Answer: 0.5 µg/mL (≈ 1.12 µM)

Question: What about the MIC [9] of the same compound?
Answer: 8 µg/mL (≈ 17.9 µM)

Question: And the MIC [10]?
Answer: 0.5 µg/mL (≈ 1.12 µM)

Question: And the MIC [11]?
Answer: > 64 µg/mL

Question: What about the MIC [12] of the same compound?
Answer: 32 µg/mL (≈ 71.5 µM)

Question: What about the MIC [13] of the same compound?
Answer: > 64 µg/mL

Question: And the MIC [14]?
Answer: 1 µg/mL (≈ 2.23 µM)

Question: And the MIC [15]?
Answer: > 64 µg/mL

Question: What about the MIC [16] of the same compound?
Answer: 32 µg/mL (≈ 71.5 µM)

Question: What about the MIC [17] of the same compound?
Answer: 0.5 µg/mL (≈ 1.12 µM)

Question: What about the MIC [18] of the same compound?
Answer: 0.25 µg/mL (≈ 0.559 µM)

Question: And the MIC [19]?
Answer: 0.125 µg/mL (≈ 0.279 µM)

Question: And the MIC [20]?
Answer: 64 µg/mL (≈ 143 µM)

Question: What about the MIC [21] of the same compound?
Answer: 1 µg/mL (≈ 2.23 µM)

Question: And the MIC [22]?
Answer: 32 µg/mL (≈ 71.5 µM)

Question: What about the MIC [23] of the same compound?
Answer: 0.25 µg/mL (≈ 0.559 µM)

Question: What about the MIC [24] of the same compound?
Answer: 0.5 µg/mL (≈ 1.12 µM)

Question: What about the MIC [25] of the same compound?
Answer: 1 µg/mL (≈ 2.23 µM)
